Measurements from ChEMBL document CHEMBL1800057, “Discovery of dual inducible/neuronal nitric oxide synthase (iNOS/nNOS) inhibitor development candidate 4-((2-cyclobutyl-1H-imidazo[4,5-b]pyrazin-1-yl)methyl)-7,8-difluoroquinolin-2(1H)-one (KD7332) part 2: identification of a novel, potent, and selective series of benzimidazole-quinolinone …” (J Med Chem, 2010).

Legend:
Mus musculus = assay: Neurotoxicity in C57Bl/6j mouse assessed as inability to maintain equilibrium on rotarod up to 1000 mg/kg, po determined 1 to 3 hrs postdose by rotarod test; assay type: toxicity, organism-based; set-up: dose 1000 mg/kg, route oral; details: in vivo
Outline: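 Male C57Bl/6j mice were acclimated to the rotarod at 4 rpm, then given two training sessions on an accelerating rod (4-40 rpm over 300 s). Only mice with latencies >60 s were kept. After oral dosing, latency to fall from the accelerating rod was recorded at 1, 2 and 3 h.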

Cytochrome P450 2C19 = Cytochrome P450 2C19 (Homo sapiens, UniProt P33261); assay: Inhibition of human CYP2C19 at >38 uM; assay type: ADME
[1] = target: T1, Nitric oxide synthase 3 (Homo sapiens) (UniProt P29474); assay: Inhibition of human eNOS expressed in HEK293 cells assessed as inhibition A23187 induced nitric oxide production at 100 uM incubated for 24 hrs measured after 18 hrs of […] challenge using 2,3-diaminonaphthalene by fluorescence assay; assay type: cell-based
T1 sequence (whole entry): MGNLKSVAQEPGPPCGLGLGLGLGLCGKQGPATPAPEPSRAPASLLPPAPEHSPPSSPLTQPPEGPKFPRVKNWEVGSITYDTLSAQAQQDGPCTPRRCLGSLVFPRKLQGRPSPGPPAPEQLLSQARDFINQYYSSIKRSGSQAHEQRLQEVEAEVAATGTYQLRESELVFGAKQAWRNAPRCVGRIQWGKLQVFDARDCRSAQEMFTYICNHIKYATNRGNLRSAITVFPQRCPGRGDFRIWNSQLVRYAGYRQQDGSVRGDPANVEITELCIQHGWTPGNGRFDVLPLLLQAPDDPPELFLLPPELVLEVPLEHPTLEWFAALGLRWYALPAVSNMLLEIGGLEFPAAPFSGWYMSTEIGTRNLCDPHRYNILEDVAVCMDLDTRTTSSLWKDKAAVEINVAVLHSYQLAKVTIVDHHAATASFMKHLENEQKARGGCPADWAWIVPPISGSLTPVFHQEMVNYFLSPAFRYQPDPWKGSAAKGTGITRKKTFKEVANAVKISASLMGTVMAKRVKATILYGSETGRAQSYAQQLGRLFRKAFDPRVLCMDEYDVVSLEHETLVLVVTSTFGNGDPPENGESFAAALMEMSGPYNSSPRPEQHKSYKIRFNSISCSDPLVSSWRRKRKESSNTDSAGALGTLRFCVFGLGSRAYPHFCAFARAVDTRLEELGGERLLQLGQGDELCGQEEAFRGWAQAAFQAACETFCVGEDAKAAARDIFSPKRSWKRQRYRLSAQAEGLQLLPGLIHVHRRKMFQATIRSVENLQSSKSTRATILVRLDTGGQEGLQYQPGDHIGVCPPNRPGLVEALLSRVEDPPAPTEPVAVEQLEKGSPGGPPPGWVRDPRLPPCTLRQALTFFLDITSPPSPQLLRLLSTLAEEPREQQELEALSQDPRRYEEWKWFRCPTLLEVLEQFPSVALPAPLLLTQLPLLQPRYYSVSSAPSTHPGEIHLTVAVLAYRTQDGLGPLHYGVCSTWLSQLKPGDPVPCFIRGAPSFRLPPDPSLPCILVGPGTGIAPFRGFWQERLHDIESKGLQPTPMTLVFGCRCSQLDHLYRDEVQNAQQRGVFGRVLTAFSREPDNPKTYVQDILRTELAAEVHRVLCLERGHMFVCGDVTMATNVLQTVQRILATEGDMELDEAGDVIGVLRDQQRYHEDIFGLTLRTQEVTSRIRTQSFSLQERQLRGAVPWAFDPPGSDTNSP

Homo sapiens [2] = species on record: Homo sapiens; assay: Ratio of IC50 for human eNOS to EC50 for human iNOS
Homo sapiens [3] = species on record: Homo sapiens; assay: Ratio of IC50 for human nNOS to EC50 for human iNOS

Sequence of Cytochrome P450 2C19 (P33261 whole entry): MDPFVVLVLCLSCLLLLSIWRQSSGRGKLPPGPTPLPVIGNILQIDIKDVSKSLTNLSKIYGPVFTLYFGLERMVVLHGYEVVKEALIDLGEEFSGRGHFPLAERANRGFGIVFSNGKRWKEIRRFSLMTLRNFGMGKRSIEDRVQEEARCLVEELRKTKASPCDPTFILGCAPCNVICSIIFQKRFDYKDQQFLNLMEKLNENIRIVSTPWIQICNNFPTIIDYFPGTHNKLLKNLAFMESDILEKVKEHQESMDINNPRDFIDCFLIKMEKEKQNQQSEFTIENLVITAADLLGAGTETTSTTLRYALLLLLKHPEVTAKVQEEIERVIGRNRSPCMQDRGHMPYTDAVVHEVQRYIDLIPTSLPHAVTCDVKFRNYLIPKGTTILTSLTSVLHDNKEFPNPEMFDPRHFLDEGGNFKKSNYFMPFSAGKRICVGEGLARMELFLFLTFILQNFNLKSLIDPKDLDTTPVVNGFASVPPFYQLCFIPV

Row | inhibition (INH) (Cytochrome P450 2C19) | inhibition [1] | Ratio EC50 (Homo sapiens [2]) | Ratio EC50 (Homo sapiens [3]) | Structure (SMILES) | Activity (Mus musculus)
1 | < 50% | – | – | – | O=c1cc(Cn2c(C3CCC3)nc3nccnc32)c2ccc(F)c(F)c2[nH]1 | Non-toxic
2 | – | < 50% | > 263 | 1.8 | CC(C)Cc1nc2ccccc2n1Cc1cc(=O)[nH]c2c(F)c(F)ccc12 | –
